# Experimental data taken from ChEMBL document CHEMBL1142551, “Acylamido analogs of endocannabinoids selectively inhibit cancer cell proliferation” (Bioorg Med Chem, 2008).
# Activity calls are given as the source filed them. The rule behind the calls is not given here.
# Experiments:
# HTB126 [1] = experiment: Antiproliferative activity against human HTB126 cells assessed as […] at 10 uM after 24 hrs by luciferase assay; format: functional, cell-based
# Outline: (§1)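 HTB-126 human breast tumour cells, 2000 cells/well in 24-well plates, grown 24 h, then given vehicle or agent at 10 µM final (diluted from a DMSO stock), N = 6. Parallel plates assayed at successive times after treatment by CellTiter-Glo luciferase ATP luminescence, read 15 min after adding an equal volume of reagent; raw units reported.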
# HTB126 [2] = experiment: Antiproliferative activity against human HTB126 cells assessed as […] at 10 uM after 72 hrs by luciferase assay; format: functional, cell-based; outline: as §1
# HeLa = experiment: Antiproliferative activity against human HeLa cells at 10 uM after 48 hrs relative to control; format: functional, cell-based
# Outline: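 HeLa cells grown in DMEM with 10% FBS, seeded in 96-well plates and treated 24 h after seeding. CellTiter-Glo assay run 48 h post-treatment, four replicates per concentration. Results given as mean ± SEM relative to DMSO vehicle.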
# HTB126 [3] = experiment: Antiproliferative activity against human HTB126 cells assessed as […] at 10 uM after 96 hrs by luciferase assay; format: functional, cell-based; outline: as §1
# HTB126 [4] = experiment: Antiproliferative activity against human HTB126 cells assessed as […] at 10 uM after 48 hrs by luciferase assay; format: functional, cell-based; outline: as §1
# RAW264.7 = experiment: Antiproliferative activity against mouse RAW264.7 cells at 10 uM after 48 hrs relative to control; format: functional
# Outline: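 RAW264.7 cells grown in RPMI with 10% FBS and passaged by scraping. Seeded in 96-well plates, treated at 10 µM 24 h after seeding, four replicates. CellTiter-Glo ATP luminescence read 48 h after treatment; results given as percent of vehicle-treated control with SD.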
# [5] = Antiproliferative activity against human WI38 cells at 10 uM after 48 hrs relative to control; format: cell-based; details: wi-38, 48 h
# Outline: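 WI-38 embryonic lung fibroblasts grown in DMEM with 10% FBS and passaged with trypsin. Plated in 96-well format and exposed to a single 10 µM concentration, with DMSO vehicle. CellTiter-Glo luminescence read 48 h after treatment, four replicates. Values given as percent of control ± SD.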
# RBL-2H3 [6] = experiment: Antiproliferative activity against rat RBL2H3 cells at 1 uM treated 1 hr before LPS-challenge assessed after 24 hrs relative to control; format: functional
# Outline: (§2)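 RBL-2H3 mast cells, 500 cells/well in 96-well plates, grown 24 h, medium changed and cells held 4 h. Agent added 1 h before LPS (10 ng/ml), then 24 h further incubation. Cell number by CellTiter-Glo luminescence, n = 3; values given as raw response and as percent of DMSO control.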
# RBL-2H3 [7] = experiment: Antiproliferative activity against rat RBL2H3 cells at 0.1 uM treated 1 hr before LPS-challenge assessed after 24 hrs relative to control; format: functional; outline: as §2
# RBL-2H3 [8] = experiment: Antiproliferative activity against rat RBL2H3 cells at 10 uM treated 1 hr before LPS-challenge assessed after 24 hrs relative to control; format: functional; outline: as §2
# [9] = Antiproliferative activity against human HTB125 cells at 0.1 to 1.0 uM after 48 hrs by luciferase assay relative to control; format: cell-based; details: htb125, 48 h
# Outline: (§3)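 Matched breast lines from the same donor: HTB-125 (normal) and HTB-126 (tumor), seeded in 96-well plates and treated 24 h after seeding, DMSO vehicle. CellTiter-Glo ATP luminescence read 48 h after treatment. Four replicates per point over a dose series; values expressed as percent of vehicle-treated wells.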
# HTB126 [10] = experiment: (§4) Antiproliferative activity against human HTB126 cells at 10 uM after 48 hrs by luciferase assay relative to control; format: functional
# Outline: (§5)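 HTB-126 cells, with matched normal HTB-125 from the same donor, in DMEM with 10% FBS. Cells seeded in 96-well plates and treated 24 h after seeding across a dose range, four replicates per point. CellTiter-Glo ATP luminescence read 48 h after treatment; values given as percent of vehicle (DMSO) wells.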
# HTB126 [11] = experiment: Antiproliferative activity against human HTB126 cells assessed as fluorescence units at 10 uM after 48 hrs by luciferase assay in presence of rimonabant; format: functional, cell-based
# Outline: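 HTB-126 tumor breast cells in 96-well plates. Rimonabant (10 µM) added 30 min before the test agent (10 µM). CellTiter-Glo luminescence read 48 h later, four replicates. Values reported as raw fluorescence units rather than percent, because there are two control treatments.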
# HTB126 [12] = experiment: Antiproliferative activity against human HTB126 cells at 0.1 to 1.0 uM after 48 hrs by luciferase assay relative to control; format: functional, cell-based; outline: as §3
# [13] = Antiproliferative activity against human HTB125 cells at 10 uM after 48 hrs by luciferase assay relative to control; format: cell-based; details: htb125, 48 h; outline: as §3
# [14] = as §4; format: functional; details: HTB126, 48 h; outline: as §5
compound,measurement,setting,value
CCCCCCC(C)(C)c1cc(O)c2c(c1)OC(C)(C)[C@@H]1CC=C(C(=O)O)C[C@@H]21,Activity,HTB126 [1],Active
same,Activity,HTB126 [2],Active
same,Activity,HeLa,Active
same,Activity,HTB126 [3],Active
same,Activity,HTB126 [4],Active
CCCCC/C=C\C/C=C\C/C=C\C/C=C\CCCCCC(=O)NCCc1ccc(O)c(O)c1,Activity,RAW264.7,4.32%
same,Activity,[5],25.7%
same,Activity,HeLa,Active
CCCCC/C=C\C/C=C\C/C=C\C/C=C\CCCCCC(=O)NCCO,Activity,RAW264.7,65%
same,Activity,[5],24%
CCCCCCCC/C=C\CCCCCCCC(=O)NCCc1ccc(O)c(O)c1 [OLEOYL DOPAMINE],Activity,RAW264.7,7.02%
same,Activity,[5],24%
same,Activity,HeLa,Active
CCCCC/C=C\C/C=C\C/C=C\CCCCCCC(=O)NCCO,Activity,RAW264.7,70%
same,Activity,[5],54%
CCCCC/C=C\C/C=C\C/C=C\C/C=C\CCCC(N)=O [ARACHIDONAMIDE],Activity,RAW264.7,91%
same,Activity,[5],58%
CCCCC/C=C\C/C=C\C/C=C\C/C=C\CCCC(=O)N[C@@H](C)C(=O)O,Activity,RBL-2H3 [6],160%
same,Activity,RBL-2H3 [7],120%
same,Activity,RBL-2H3 [8],50%
CCCCCCCCCCCCCCCC(N)=O [PALMITAMIDE],Activity,RAW264.7,100%
same,Activity,[5],118%
CCCCC/C=C\C/C=C\C/C=C\C/C=C\CCCC(=O)NCCCC(=O)O [ARACHIDONOYL GABA],Activity,RBL-2H3 [6],120%
same,Activity,RBL-2H3 [7],100%
same,Activity,RBL-2H3 [8],15%
CC/C=C\C/C=C\C/C=C\CCCCCCCC(N)=O [LINOLENAMIDE],Activity,RAW264.7,126%
same,Activity,[5],85%
CCCCC/C=C\C/C=C\C/C=C\CCCCC(=O)NCCO,Activity,RAW264.7,87%
same,Activity,[5],54%
CCCCCCCCCCCCCCCC(=O)NCC(=O)O [PALMITOYL GLYCINE],Activity,RBL-2H3 [6],110%
same,Activity,RBL-2H3 [7],130%
same,Activity,HeLa,Active
same,Activity,RBL-2H3 [8],110%
CCCCC/C=C\C/C=C\C/C=C\CCCCC(N)=O,Activity,RAW264.7,94%
same,Activity,[5],33%
CCCCCCCCCCCCCCCC(=O)N[C@@H](Cc1ccc(O)cc1)C(=O)O,Activity,HTB126 [1],Active
same,Activity,[9],Non-toxic
same,Activity,HTB126 [10],Active
same,Activity,HTB126 [2],Active
same,Activity,HTB126 [4],Active
same,Activity,HTB126 [11],inactive
same,Activity,HTB126 [12],inactive
CCCCC/C=C\C/C=C\C/C=C\CCCCCCC(=O)NCCc1ccc(O)c(O)c1,Activity,RAW264.7,5.72%
same,Activity,[5],25.5%
same,Activity,HeLa,Active
CCCCCCCC/C=C\CCCCCCCC(=O)NCCO [OLEOYLETHANOLAMIDE],Activity,RAW264.7,117%
same,Activity,[5],140%
CCCCCCCCCCCCCCCC(=O)NCCc1ccc(O)c(O)c1 [PALMITOYL DOPAMINE],Activity,RBL-2H3 [6],50%
same,Activity,RAW264.7,11.1%
same,Activity,[13],Not Active
same,Activity,RBL-2H3 [7],130%
same,inhibition at 10 µM,[14],80%
same,Activity,[5],41.6%
same,Activity,RBL-2H3 [8],15%
COc1ccc2c(c1)c(CC(=O)O)c(C)n2C(=O)c1ccc(Cl)cc1 [INDOMETHACIN],Activity,RAW264.7,177%
same,Activity,[5],144%
CCCCC/C=C\C/C=C\C/C=C\C/C=C\CCCC(=O)NCCO [ANANDAMIDE],Activity,RAW264.7,110%
same,Activity,[5],74%
CCCCCCCCCCCCCCCC(=O)NCCO [PALMIDROL],Activity,RAW264.7,66%
same,Activity,[5],130%
CCCCC/C=C\C/C=C\C/C=C\CCCCCCC(N)=O,Activity,RAW264.7,82%
same,Activity,[5],58%
CCCCCCCCCCCCCCCC(=O)NCCCC(=O)O [PALMITOYL GABA],Activity,RBL-2H3 [6],100%
same,Activity,RBL-2H3 [7],120%
same,Activity,RBL-2H3 [8],100%
CCCCC/C=C\C/C=C\C/C=C\C/C=C\CCCC(=O)NCCc1ccc(O)c(O)c1 [ARACHIDONOYL DOPAMINE],Activity,RBL-2H3 [6],70%
same,Activity,RAW264.7,2.33%
same,Activity,RBL-2H3 [7],110%
same,Activity,[5],22.1%
same,Activity,RBL-2H3 [8],14%
CCCCC/C=C\C/C=C\C/C=C\C/C=C\CCCC(=O)NCC(=O)O [ARACHIDONOYL GLYCINE],Activity,RBL-2H3 [6],130%
same,Activity,RBL-2H3 [7],130%
same,Activity,RBL-2H3 [8],21%
CCCCC/C=C\C/C=C\CCCCCCCC(=O)NCCO [LINOLEOYLETHANOLAMIDE],Activity,RAW264.7,100%
same,Activity,[5],63%
CCCCCCCCCCCCCCCC(=O)N[C@@H](C)C(=O)O,Activity,RBL-2H3 [6],90%
same,Activity,RBL-2H3 [7],110%
same,Activity,RBL-2H3 [8],10%
CCCCCCCC/C=C\CCCCCCCC(N)=O [OLEAMIDE],Activity,RAW264.7,134%
same,Activity,[5],94%
CCCCC/C=C\C/C=C\C/C=C\C/C=C\CCCCCC(N)=O,Activity,RAW264.7,91%
same,Activity,[5],61%
CCCCC/C=C\C/C=C\C/C=C\CCCCC(=O)NCCc1ccc(O)c(O)c1,Activity,RAW264.7,6.1%
same,Activity,[5],38.3%
same,Activity,HeLa,Active
